Measurements from ChEMBL document CHEMBL1914380, “Polyalkoxybenzenes from plants. 5. Parsley seed extract in synthesis of azapodophyllotoxins featuring strong tubulin destabilizing activity in the sea urchin embryo and cell culture assays” (J Med Chem, 2011).
Active and inactive are the calls of the source. The rule behind the calls is not given here.

Legend:
[1] = test system: Paracentrotus lividus; assay: Antimitotic activity against Paracentrotus lividus embryo assessed as embryo spinning up to 4 uM […] followed by 45 to 60 mins before the first mitotic cycle completion by sea urchin embryo assay; format: functional, organism-based
[2] = test system: Paracentrotus lividus; assay: Antimitotic activity against Paracentrotus lividus embryo assessed as cleavage arrest up to 4 uM […] followed by 45 to 60 mins before the first mitotic cycle completion by sea urchin embryo assay; format: functional, organism-based
[3] = test system: Paracentrotus lividus; assay: Antimitotic activity against Paracentrotus lividus embryo assessed as cleavage alteration up to 4 uM […] followed by 45 to 60 mins before the first mitotic cycle completion by sea urchin embryo assay; format: functional, organism-based
[4] = test system: Paracentrotus lividus; assay: Antimitotic activity against Paracentrotus lividus embryo assessed as cleavage alteration treated 10 to 25 mins post fertilization followed by 45 to 60 mins before the first mitotic cycle completion by sea urchin embryo assay; format: functional
[5] = test system: Paracentrotus lividus; assay: Antimitotic activity against Paracentrotus lividus embryo assessed as cleavage arrest treated 10 to 25 mins post fertilization followed by 45 to 60 mins before the first mitotic cycle completion by sea urchin embryo assay; format: functional
[6] = test system: A549; assay: Inhibition of microtubule polymerization in human A549 cells assessed as total disruption of interphase microtubule network at > 5 uM after 8 hrs by immunofluorescence microscopy; format: cell-based
[7] = test system: A549; assay: Cytotoxicity against human A549 cells assessed as cell viability after 24 hrs by MTT assay; format: functional, cell-based; details: A549, 24 h
In short: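 A549 human lung carcinoma cells; growth inhibition measured by MTT assay. IC50 derived from dose-response curves, mean ± SD of three independent experiments.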

[8] = test system: Paracentrotus lividus; assay: Antimitotic activity against Paracentrotus lividus embryo assessed as embryo spinning treated 10 to 25 mins post fertilization followed by 45 to 60 mins before the first mitotic cycle completion by sea urchin embryo assay; format: functional
[9] = test system: A549; assay: Inhibition of microtubule polymerization in human A549 cells assessed as total disruption of interphase microtubule network at 0.5 uM after 8 hrs by immunofluorescence microscopy; format: cell-based
In short: (§1)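 A549 cells incubated 8 h with compound at 0.1, 0.5, 1 and 5 μM; DMSO vehicle as negative control. Microtubules labelled by indirect immunofluorescence and examined by fluorescence microscopy. Value is the concentration giving total interphase microtubule disassembly, from three independent experiments.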

[10] = test system: A549; assay: Inhibition of microtubule polymerization in human A549 cells assessed as total disruption of interphase microtubule network at 1 uM after 8 hrs by immunofluorescence microscopy; format: cell-based; in short: as §1
[11] = test system: A549; assay: Inhibition of microtubule polymerization in human A549 cells assessed as total disruption of interphase microtubule network at 0.1 uM after 8 hrs by immunofluorescence microscopy; format: cell-based; in short: as §1
[12] = test system: P388; assay: Cytotoxicity against mouse P388 cells assessed as cell viability after 48 hrs by trypan blue exclusion assay; format: functional, cell-based; details: P388, 48 h
[13] = test system: A549; assay: Inhibition of microtubule polymerization in human A549 cells assessed as total disruption of interphase microtubule network at 5 uM after 8 hrs by immunofluorescence microscopy; format: cell-based; in short: as §1
[14] = test system: A549; assay: Cell cycle arrest in human A549 cells assessed as accumulation of cells in G2/M phase after 24 hrs by propidium iodide staining-based flow cytometry; format: functional; details: A549, 24 h
[15] = test system: Paracentrotus lividus; assay: Antimitotic activity against Paracentrotus lividus embryo assessed as formation of tuberculate egg at 100 nM after 6 hrs post fertilization by microscopic analysis; format: functional, organism-based
[16] = test system: Paracentrotus lividus; assay: Antimitotic activity against Paracentrotus lividus embryo assessed as cleavage alteration at 10 nM after 6 hrs post fertilization by microscopic analysis; format: functional, organism-based
[17] = test system: A549; assay: Induction of apoptosis in human A549 cells assessed as early apoptotic cells at 10 to 100 nM after 48 hrs by annexin-V FITC/7-ADD staining-based flow cytometric analysis; format: functional, cell-based
[18] = test system: A549; assay: Induction of apoptosis in human A549 cells assessed as late apoptotic cells at 10 to 100 nM after 48 hrs by annexin-V FITC/7-ADD staining-based flow cytometric analysis; format: functional, cell-based
[19] = test system: A549; assay: Induction of apoptosis in human A549 cells assessed as necrotic cells at 10 to 100 nM after 48 hrs by annexin-V FITC/7-ADD staining-based flow cytometric analysis; format: functional, cell-based

SMILES | Activity [1] | Activity [2] | Activity [3] | EC [4] | EC [5] | IC50 [7] | EC [8] | further results
COc1c(C2C3=C(COC3=O)Nc3cn(C)nc32)cc2c(c1OC)OCO2 (stereo unspecified) | inactive | inactive | inactive |  |  |  |  | 
COc1cc(C2C3=C(COC3=O)Nc3ccccc32)cc2c1OCO2 (stereo unspecified) |  |  |  | 20 nM | 200 nM | 534 nM | 2000 nM | inhibition [6]: Active
COc1ccc(C2C3=C(COC3=O)Nc3cc4c(cc32)OCO4)cc1OC (stereo unspecified) |  |  |  | 5 nM | 100 nM | 596 nM | 2000 nM | inhibition [9]: Active; inhibition [10]: Active; inhibition [11]: Active; IC50 [12]: 131 nM; inhibition [13]: Active; EC50 [14]: 230 nM
COc1cc(C2C3=C(COC3=O)Nc3[nH]nc(C)c32)c(OC)c2c1OCO2 (stereo unspecified) | inactive | inactive | inactive |  |  |  |  | 
COc1ccc(C2C3=C(COC3=O)Nc3[nH]ncc32)cc1 (stereo unspecified) | inactive | inactive | inactive |  |  |  |  | 
COc1cc(C2C3=C(COC3=O)Nc3cc4c(cc32)OCCO4)cc2c1OCO2 (stereo unspecified) |  |  |  | 5 nM | 50 nM | 64.7 nM | 100 nM | inhibition [9]: Active; inhibition [10]: Active; inhibition [11]: Active; inhibition [13]: Active; EC50 [14]: 119 nM
COc1cc(C2C3=C(COC3=O)Nc3cn(C)nc32)cc(OC)c1OC (stereo unspecified) | inactive | inactive | inactive |  |  |  |  | 
COc1c(C2C3=C(COC3=O)Nc3[nH]nc(C)c32)cc2c(c1OC)OCO2 (stereo unspecified) | inactive | inactive | inactive |  |  |  |  | 
COc1cc(C2C3=C(COC3=O)Nc3[nH]nc(C)c32)cc(OC)c1OC (stereo unspecified) | inactive | inactive | inactive |  |  |  |  | 
COc1cc(C2C3=C(COC3=O)Nc3cc4c(cc32)OCO4)cc2c1OCO2 (racemic) |  |  |  | 5 nM | 50 nM | 55.2 nM | 50 nM | Activity [15]: Active; inhibition [9]: Active; inhibition [10]: Active; inhibition [11]: Active; Activity [16]: Active; inhibition [13]: Active
COc1cc(C2C3=C(COC3=O)Nc3cn(C)nc32)cc2c1OCO2 (stereo unspecified) | inactive | inactive | inactive |  |  |  |  | 
COc1cc(C2C3=C(COC3=O)Nc3cn(C)nc32)c(OC)c2c1OCO2 (stereo unspecified) | inactive | inactive | inactive |  |  |  |  | 
COc1cc(C2C3=C(COC3=O)Nc3cc4c(c(OC)c32)OCO4)cc2c1OCO2 (stereo unspecified) |  |  |  | 50 nM | 500 nM | 298 nM | 2000 nM | inhibition [6]: Active
COc1cc(C2C3=C(COC3=O)Nc3[nH]ncc32)cc(OC)c1OC (stereo unspecified) | inactive | inactive | inactive |  |  |  |  | 
COC(=O)Nc1nc2cc(C(=O)c3cccs3)ccc2[nH]1 |  |  |  |  |  |  |  | Activity [17]: Active; Activity [18]: inactive; Activity [19]: Active
COc1cc(C2C3=C(COC3=O)Nc3cc4c(cc32)OCO4)cc(OC)c1OC (stereo unspecified) |  |  |  | 50 nM | 500 nM | 2.71 nM | 2000 nM | Activity [17]: Active; inhibition [9]: Active; inhibition [10]: Active; Activity [18]: inactive; inhibition [11]: Active; inhibition [13]: Active; Activity [19]: Active; EC50 [14]: 16.2 nM
